Read-outs that look alike come from different tables or passages of the source. Where a SMILES comes first, the peptide text is derived from it.
Columns and labels:
2P-ERK2 (active ERK2) [1] = target: T1, 2P-ERK2 (active ERK2) (Rattus norvegicus, UniProt P63086); test: NMR; assay type: binding
0P-ERK2 (inactive ERK2) [2] = target: T2, 0P-ERK2 (inactive ERK2) (Rattus norvegicus, UniProt P63086); test: NMR; assay type: binding
[3] = target: 0P-ERK2 mutant that was binding competent only at the DEJL-site; settings: full-length Elk1 protein and 0P-ERK2 mutant binding competent only at the DEJL-site; cited from earlier work
[4] = target: Elk1F peptide DEF-site peptide (Homo sapiens) (UniProt P19419); settings: cited from earlier work
0P-p38α = settings: read-out: binding affinity of ATP; cited from earlier work
[5] = system: Tyr-185 phosphorylated (pY) ERK2; settings: formation of the ternary MBP-bound complex of pY ERK2; cited from earlier work
2P-p38α = settings: cited from earlier work
0P-ERK2 (inactive ERK2) [6] = target: T2, 0P-ERK2 (inactive ERK2); test: NMR; assay type: binding; settings: estimated, slow/intermediate exchange prevented accurate determination
In short: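 Unphosphorylated ERK2 from E. coli BL21(DE3), ILV-methyl-labeled in a protonated background, ~0.26 mM in 50 mM Tris pH 7.4, 150 mM NaCl, 5 mM MgSO4, 0.1 mM EDTA, 5 mM DTT, 99% D2O, 2.5% glycerol. AMP-PNP titrated at 0, 0.1, 0.2, 0.3, 1.0, 2.1, 4.2 mM; 5 h 2D TROSY-HMQC per point, 25 °C, 800 MHz; combined methyl CSP (1H, 0.25×13C).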

2P-ERK2 (active ERK2) [7] = target: T1, 2P-ERK2 (active ERK2); test: NMR; assay type: binding; settings: estimated, slow/intermediate exchange prevented accurate determination

## CC(C)C[C@H](NC(=O)[C@H](CO)NC(=O)[C@@H]1CCCN1C(=O)[C@H](CO)NC(=O)[C@H](CC(C)C)NC(=O)[C@@H]1CCCN1C(=O)[C@H](CC(C)C)NC(=O)[C@H](CCC(=O)O)NC(=O)[C@H](CC(C)C)NC(=O)[C@H](CC(=O)O)NC(=O)[C@H](CCCNC(=N)N)NC(=O)[C@@H]1CCCN1C(=O)[C@H](CCCCN)NC(=O)[C@H](CCCNC(=N)N)NC(=O)CNC(=O)[C@H](CCCCN)NC(=O)[C@@H](N)CCC(N)=O)C(=O)O [Elk1D] (H-QKGRKPRDLELPLSPSL-OH)
2P-ERK2 (active ERK2) [1]
  Kd: 30 ± 3 µM
0P-ERK2 (inactive ERK2) [2]
  Kd: 10 ± 1 µM

## full-length Elk1 protein: full-length transcription factor Elk1, a substrate of ERK2
[3]
  Kd: 5 µM

## ERK2 (2P-ERK2) (from UniProt P63086)
[4]
  Kd: 8 µM

## Nc1ncnc2c1ncn2[C@@H]1O[C@H](COP(=O)(O)OP(=O)(O)OP(=O)(O)O)[C@@H](O)[C@H]1O [ATP]
0P-p38α
  Kd: > 15000 µM
[5]
  koff, ATP: 0.5 s⁻¹
2P-p38α; 2P-p38α versus 0P-p38α
  increase in the binding affinity of ATP upon phosphorylation: > 30 fold
2P-p38α; read-out: binding affinity of ATP, 2P-p38α
  Kd: 430 µM

## Nc1ncnc2c1ncn2[C@@H]1O[C@H](COP(=O)(O)OP(=O)(O)NP(=O)(O)O)[C@@H](O)[C@H]1O [AMP-PNP, adenosine 5′-(β,γ-imido)triphosphate]
0P-ERK2 (inactive ERK2) [6]
  Kd: 200 to 500 µM
2P-ERK2 (active ERK2) [7]
  Kd: 200 to 500 µM
